The text below walks through data of PubChem BioAssay.

SMILES strings stand for the structures. Records with an inconclusive call do not appear. Calls of active or inactive are those of the source.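 How the source made its calls, unless noted: active means RAM network inhibition above 8.4% in each of two replicates, 3 SD over the compound average; inconclusive means above 8.4% inhibition in only one replicate; inactive means 8.4% inhibition or less in each replicate.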

Experiment [1] is described as follows: OD615 S. cerevisiae growth inhibition, permissive medium, pilot counter-assay, permissive growth control for S. cerevisiae lifespan shortening project (AID 705;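 active means growth inhibition above 25% in both replicates, a cutoff set 3 SD above the mean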). To be noted: OD615, 24 h, at 10 µM, stronger effect = higher value. The gist of the method: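 System – S. cerevisiae with engineered DeaD lifespan system · Buffer or medium – SC raffinose/galactose permissive medium · Schedule – cells pre-grown 4 h, then 24 h compound exposure, 30 °C humidified · Technique – culture turbidity as optical density at 615 nm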

Experiment [2] is described as follows: Restrictive medium S. cerevisiae growth inhibition, OD615, pilot screen of yeast lifespan reduction project, restrictive growth control (AID 706;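 active means growth inhibition above a set limit, 3 SD over mean compound inhibition, in both replicates, cut at about 43% in these data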;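 further: modified DeaD lifespan yeast strain shifted to restrictive glucose medium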). Particulars: OD615, 48 h, at 10 µM, stronger effect = higher value. The gist of the method:
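Material: engineered S. cerevisiae DeaD strain / Medium: glucose-based CSMM-D restrictive medium / Compound: single dose of 10 µM compound final, 0.25% DMSO / Timing: 4 h pre-incubation, 48 h exposure at 30 °C / Technique: OD615 absorbance reading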

A short description of experiment [3]: viability gain of MRP-1-high H69AR cells under doxorubicin, pilot screen, MRP-1 activator project, CellTiter-Glo, duplicate (AID 807;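 active means viability increase at or above a cutoff of the median across tested compounds plus 3 SD, cut at about 8.5% in these data, passing the limit was not always enough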;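 further: compound pretreatment 18-22 h then 72 h combined with doxorubicin; 0% = doxorubicin alone and 100% = vehicle without doxorubicin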). Particulars: H69AR viability with doxorubicin, CellTiter-Glo luminescence; at 10 µM; stronger effect = higher value.
Experiment [4] can be described thus: growth suppression of beta-catenin knockout HCT116, pilot screen, human colon tumor cells (AID 823;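 active means cell viability at or below a set limit in both duplicate runs, the limit being the all-compound median minus 4 SD, cut at about 23% in these data, passing the limit was not always enough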;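 further: 0% = wells killed by 20 µM Hyamine and 100% = untreated DMSO cell wells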). Particulars: CellTiter-Glo, 60 h, at 10 µM, stronger effect = lower value.
Experiment [5] in a line: growth suppression of PTEN-deleted HCT116, pilot screen, cell-based, HCT116 clonal line, CellTiter-Glo (AID 824;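 active means viability at or below 27.92% in each of two runs, the all-compound median minus 4 SD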;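 further: 0% = 20 µM Hyamine control and 100% = vehicle cell control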). To be noted: 60 h, at 10 µM, stronger effect = lower value.
Experiment [6] in a line: inhibitors of the yeast RAM network, pilot screen, dse1pr::URA3 reporter, 5-FOA selection (AID 869;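 active means inhibition over a set limit, the all-compound mean plus 3 SD, in both replicate runs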;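 further: 0% = DMSO wells with no growth and 100% = 10 µM 1-NA-PP1 with full growth; RAM network block rescues cells from 5-FOA so hits raise OD615 growth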). To be noted: S. cerevisiae dse1pr::URA3 5-FOA growth, OD615, 2 d; at 10 µM; stronger effect = higher value; strain carries analog-sensitive mutant Cbk1 kinase.
Experiment [7] can be described thus: RAM signaling pathway blockade in yeast – S. cerevisiae, Pdr1DBD-CYC8 efflux-inhibited sensitized strain, primary screen (AID 1298).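 Further: 0% = DMSO untreated cells without growth and 100% = 10 µM 1-NA-PP1 full growth; higher means more yeast growth rescued from 5-FOA killing.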 Particulars: S. cerevisiae cbk1-as DSE1-URA3 strain, 5-FOA growth OD615, 2 d; at 50 µM; stronger effect = higher value.

For `Clc1ccc(-c2noc(COc3ccccc3)n2)cc1`, the growth inhibition in experiment [1] is -3.93% (inactive); in experiment [2], 14.3% (inactive). In addition, in experiment [3], the viability increase is 2.15% (inactive). Besides, the viability in experiment [4] is 101% (inactive); in experiment [5] it was 95.6% (inactive). The inhibition in experiment [6] was 0.745% (inactive). The RAM network inhibition in experiment [7] was 9.14% (inactive).
Consider `O=P(c1ccccc1)(c1ccccc1)C1CCCO1` (centres undefined), for which the growth inhibition in experiment [1] was -10.8% (inactive); in experiment [2] it was 8.75% (inactive). In addition, the viability increase in experiment [3] is 1.36% (inactive). For the same compound, the viability in experiment [4] was 97.7% (inactive); in experiment [5], 91.7% (inactive). The inhibition in experiment [6] was 2.44% (inactive). In addition, the RAM network inhibition in experiment [7] was 0.92% (inactive).
As to `Cc1c(C(=O)O)oc2ccc(S(=O)(=O)N3CCCCC3C(=O)O)cc12` (centres undefined), the growth inhibition in experiment [1] is 4.47% (inactive); in experiment [2], -3.15% (inactive). In experiment [3], the viability increase was -0.18% (inactive). Besides, the viability is 97.1% (inactive) in experiment [4] and 101% (inactive) in experiment [5]. The inhibition in experiment [6] is 1.12% (inactive). In experiment [7], the RAM network inhibition is 5.52% (inactive).
As for `O=C(c1nnc(Cc2ccc(Cl)cc2)o1)N1CCc2ccccc2C1`, the figures for the growth inhibition in experiment [1] and in experiment [2] were -7.83% (inactive) and 7.34% (inactive), respectively. The viability increase in experiment [3] was 3.24% (inactive). Besides, the viability in experiment [4] is 103% (inactive); in experiment [5] it was 107% (inactive). Besides, the inhibition in experiment [6] is 0.135% (inactive). Besides, the RAM network inhibition in experiment [7] is 4.39% (inactive).
In the case of `O=C(c1ccc(CS(=O)(=O)c2ccc(Br)cc2)o1)N1CCN(C2CCCCC2)CC1`, the results for the growth inhibition in experiment [1] and in experiment [2] were 0.435% (inactive) and 9.43% (inactive), respectively. Also, the viability increase in experiment [3] was -3.78% (inactive). The viability in experiment [4] is 112% (inactive); in experiment [5], 95.8% (inactive). Also, the inhibition in experiment [6] was 1.93% (inactive). For the same compound, the RAM network inhibition in experiment [7] is 0.46% (inactive).
Take `COc1cccc(C2c3c(oc4ccc(F)cc4c3=O)C(=O)N2CCCN2CCOCC2)c1` (centres undefined): the growth inhibition was -9.58% (inactive) in experiment [1] and -6.59% (inactive) in experiment [2]. In addition, in experiment [3], the viability increase was -1.59% (inactive). For the same compound, the viability in experiment [4] and in experiment [5] was 105% (inactive) in each case. Besides, in experiment [6], the inhibition is 1.25% (inactive). Further, the RAM network inhibition in experiment [7] is 4.33% (inactive).
With `CCCOC(=O)c1ccc(NC(=O)c2ccoc2C)cc1`, the figures for the growth inhibition in experiment [1] and in experiment [2] were -3.79% (inactive) and 1.33% (inactive), respectively. The viability increase in experiment [3] was 0.94% (inactive). In addition, the figures for the viability in experiment [4] and in experiment [5] were 75.5% (inactive) and 78% (inactive), respectively. Besides, the inhibition in experiment [6] was 2.72% (inactive). Besides, the RAM network inhibition in experiment [7] was 4.37% (inactive).
Consider `CCCOc1ccc(N2C(=O)CC(N3CCC(O)(c4cccc(C(F)(F)F)c4)CC3)C2=O)cc1` (centres undefined), for which the results for the growth inhibition in experiment [1] and in experiment [2] were 1.01% (inactive) and -0.55% (inactive), respectively. Besides, the viability increase in experiment [3] was 2.49% (inactive). The viability was 101% (inactive) in experiment [4] and 103% (inactive) in experiment [5]. In addition, the inhibition in experiment [6] was 2.71% (inactive). For the same compound, in experiment [7], the RAM network inhibition is 5.62% (inactive).
Turning to `COc1ccc(N(CC(=O)Nc2cccc(SC)c2)S(C)(=O)=O)cc1Cl`, the growth inhibition in experiment [1] is -4.88% (inactive); in experiment [2], -9.05% (inactive). For the same compound, the viability increase in experiment [3] was -6.18% (inactive). Also, the viability was 77.7% (inactive) in experiment [4] and 80.6% (inactive) in experiment [5]. Moreover, the inhibition in experiment [6] was 0.975% (inactive). For the same compound, the RAM network inhibition in experiment [7] is 3.03% (inactive).
Consider `CN1CCN(C(=O)c2ccccc2NC(=O)Cc2ccccc2)CC1`, for which the growth inhibition in experiment [1] is -12.3% (inactive); in experiment [2], 1.69% (inactive). Moreover, the viability increase in experiment [3] is -1.06% (inactive). Besides, the viability in experiment [4] is 98.4% (inactive); in experiment [5], 103% (inactive). Further, the inhibition in experiment [6] was 1.83% (inactive). Moreover, the RAM network inhibition in experiment [7] is 1.81% (inactive).
On to `O=C(NC(Cc1ccc2c(c1)OCO2)C(=O)N1CCCC1C(=O)O)c1ccccc1` (centres undefined), for which the growth inhibition was -2.82% (inactive) in experiment [1] and 0.59% (inactive) in experiment [2]. Besides, the viability increase in experiment [3] was 0.05% (inactive). Also, the values for the viability in experiment [4] and in experiment [5] were 95.1% (inactive) and 98.1% (inactive), respectively. The inhibition in experiment [6] is 0.125% (inactive). Besides, the RAM network inhibition in experiment [7] was 6.49% (inactive).
For `Cc1cc(=O)oc2cc(OCC(O)CN3CCN(c4ccc(F)cc4)CC3)ccc12` (centres undefined), the results for the growth inhibition in experiment [1] and in experiment [2] were -10.4% (inactive) and -2.92% (inactive), respectively. For the same compound, the viability increase in experiment [3] was -0.12% (inactive). Further, the viability is 74.5% (inactive) in experiment [4] and 80.8% (inactive) in experiment [5]. Also, the inhibition in experiment [6] is 0.85% (inactive). The RAM network inhibition in experiment [7] is -0.18% (inactive).
As to `CCOc1ccc(NC(=O)c2cnc3scc(C)n3c2=O)cc1`, the figures for the growth inhibition in experiment [1] and in experiment [2] were -17.7% (inactive) and 3.42% (inactive), respectively. Besides, in experiment [3], the viability increase was -1.16% (inactive). Besides, the viability was 101% (inactive) in experiment [4] and 98.9% (inactive) in experiment [5]. For the same compound, the inhibition in experiment [6] is 2.76% (inactive). Moreover, in experiment [7], the RAM network inhibition was 8.45% (inactive).
Consider `Oc1c(C(c2cccs2)N2CCN(c3ccc(F)cc3)CC2)sc2ncnn12` (centres undefined), for which the growth inhibition in experiment [1] is 0.78% (inactive); in experiment [2], -6.24% (inactive). Besides, the viability increase in experiment [3] is 13.4% (active). Also, the viability was 105% (inactive) in experiment [4] and 90.9% (inactive) in experiment [5]. The inhibition in experiment [6] is 0.495% (inactive). The RAM network inhibition in experiment [7] was 8.63% (inactive).
Consider `CCOC(=O)CSC(CC)C(=O)Nc1nnc(CC)s1` (centres undefined), for which the values for the growth inhibition in experiment [1] and in experiment [2] were -15.4% (inactive) and -6% (inactive), respectively. Besides, in experiment [3], the viability increase is 2.67% (inactive). The viability in experiment [4] is 102% (inactive); in experiment [5], 96.6% (inactive). Moreover, the inhibition in experiment [6] was 0.62% (inactive). The RAM network inhibition in experiment [7] was -0.27% (inactive).
Consider `CC(C)c1nnc(NC(=O)c2cccs2)s1`, for which the growth inhibition in experiment [1] is -15% (inactive); in experiment [2] it was -8.46% (inactive). The viability increase in experiment [3] was 0.84% (inactive). Besides, the viability in experiment [4] is 95.5% (inactive); in experiment [5], 86.4% (inactive). For the same compound, the inhibition in experiment [6] was 1.23% (inactive). Moreover, in experiment [7], the RAM network inhibition was 6.85% (inactive).
For `COC(=O)NCc1ccc(Cl)c(Cl)c1`, the growth inhibition in experiment [1] is 0.76% (inactive); in experiment [2], -7.57% (inactive). Besides, the viability increase in experiment [3] is -1.07% (inactive). Besides, the figures for the viability in experiment [4] and in experiment [5] were 85.4% (inactive) and 88.6% (inactive), respectively. The inhibition in experiment [6] was 0.09% (inactive). For the same compound, in experiment [7], the RAM network inhibition was 4.44% (inactive).
